# Measured values of several laboratories.
# Protocols differ between the studies behind these lines.
# DHODH: Dihydroorotate dehydrogenase (quinone), mitochondrial (DHODH, Homo sapiens, UniProt Q02127)
# TYMS: Thymidylate synthase (TYMS, Homo sapiens, UniProt P04818)
# PSMB8: Proteasome subunit beta type-8 (PSMB8, Homo sapiens, UniProt P28062)
# DYRK1B: Dual specificity tyrosine-phosphorylation-regulated kinase 1B (DYRK1B, Homo sapiens, UniProt Q9Y463)
# EPHA7: Ephrin type-A receptor 7 (EPHA7, Homo sapiens, UniProt Q15375)
Compound,target,assay,conditions,IC50
Cc1c(C(=O)NC(C)c2nc[nH]n2)[nH]c(Cl)c1C1(c2ccc(C(F)(F)F)nc2)CC1 (centres unmarked),DHODH,"enzyme activity, inhibitor",,> 100 µM
CCOC(=O)C1CCN(C(=O)c2ccc(N(CC)Cc3cnc4nc(N)nc(N)c4n3)cc2)CC1,TYMS,"enzyme activity, inhibitor",,91.9 µM
Cc1ncc(C(=O)N[C@@H](CC2CCC(C3CCCCC3)CC2)C(=O)N[C@@H](CC(C)C)C(=O)N[C@H](/C=C/S(C)(=O)=O)Cc2ccc(CN)cc2)s1 (some centres unmarked),PSMB8,"enzyme activity, inhibitor",lysate,> 10 µM
Cc1nc(NC2CCc3cc(Cl)ccc3C2)c2c(C)noc2n1 (centres unmarked),DHODH,"enzyme activity, inhibitor, absorbance",,> 100 µM
O=c1c2cc(Br)c(Br)n2cc2n1CCC2,"Proteasome subunit beta type-8, chymotrypsin-like site (PSMB8, Homo sapiens, UniProt P28062)","enzyme activity, inhibitor",,> 100 µM
Cc1ncc(C(=O)N[C@@H](CC2CCC(C)CC2)C(=O)N[C@@H](CC(C)C)C(=O)N[C@H](/C=C/S(C)(=O)=O)Cc2ccc(CN)cc2)s1 (some centres unmarked),PSMB8,"enzyme activity, inhibitor",lysate,> 10 µM
COC[C@@H](C)NC1CCC(Nc2cc(-c3cccc(NCC4(C#N)CCOCC4)n3)c(Cl)cn2)CC1 (some centres unmarked),DYRK1B,"enzyme activity, inhibitor, FRET",,0.35 µM
CCOCc1nc(O)c(-c2nnc(Cc3ccc(Cl)cn3)o2)c(O)c1-c1c(OC)cccc1OC,"Alpha-1D adrenergic receptor (ADRA1D, Homo sapiens, UniProt P25100)","ligand displacement, radioligand",,> 30 µM
CC(C)C[C@H](NC(=O)c1cc(Cl)ccc1Cl)C(=O)N[C@@H](CC(C)C)C(=O)N[C@H](/C=C/S(C)(=O)=O)Cc1ccc(CN)cc1,PSMB8,"enzyme activity, inhibitor",lysate,1.83 µM
O=C(O)C1=CC(=C(c2ccc(O)c(C(=O)O)c2)c2ccc(O)c(C(=O)O)c2)C=CC1=O,"PFKM (Oryctolagus cuniculus, UniProt P00511)","enzyme activity, inhibitor",,3.92 µM
Nc1ncnc2c1ncn2[C@@H]1O[C@H](CSCCNC(=O)NCc2ccccc2)[C@@H](O)[C@H]1O,"Protein arginine N-methyltransferase 7 (PRMT7, Homo sapiens, UniProt Q9NVM4)","enzyme activity, inhibitor, radiometric",,< 2.4 µM
Cc1nc(Nc2ccc(C)c(Cl)c2)c2c(C)noc2n1,DHODH,"enzyme activity, inhibitor, absorbance",,> 50 µM
CC(C)C[C@H](NC(=O)[C@H](Cc1ccccc1)N=[N+]=[N-])C(=O)N[C@@H](CC(C)(C)F)C(=O)N[C@H](/C=C/S(C)(=O)=O)Cc1ccc(CN)cc1,PSMB8,"enzyme activity, inhibitor",lysate,2.34 µM
Cn1cc(C2=C(c3coc4ccccc34)C(=O)NC2=O)c2cc(Br)ccc21,DYRK1B,"enzyme activity, inhibitor",,0.59 µM
COc1ccc(S(=O)(=O)ON=C2C=C(C)C(=O)C(C)=C2)cc1,"CREB-binding protein (CREBBP, Homo sapiens, UniProt Q92793)","enzyme activity, inhibitor, radiometric",,> 100 µM
Cc1nc(Nc2ccc(S(F)(F)(F)(F)F)cc2)c2c(C)noc2n1,DHODH,"enzyme activity, inhibitor, absorbance",,> 50 µM
CC(=O)N[C@@H](CC(=O)O)C(=O)N[C@@H](CCC(=O)O)C(=O)N[C@H](C(=O)N[C@H](C=O)CC(=O)O)C(C)C,"Caspase-7 (CASP7, Homo sapiens, UniProt P55210)","enzyme activity, inhibitor",,0.00175 µM
CN1CCN(c2ccc(Nc3ncc4cc(C#N)c(=O)n(C5CCCC5)c4n3)cc2)CC1,"Dual specificity tyrosine-phosphorylation-regulated kinase 1A (DYRK1A, Homo sapiens, UniProt Q13627)","enzyme activity, inhibitor",,0.807 µM
CC(C)C[C@H](NC(=O)[C@H](CC(C)C)NC(=O)[C@H](Cc1ccccc1)NC(=O)CN=[N+]=[N-])C(=O)N[C@H](/C=C/S(C)(=O)=O)Cc1ccc(CN)cc1,PSMB8,"enzyme activity, inhibitor",lysate,1.3 µM
Cc1ccc(NC(=O)c2ccc(C)c(C(F)(F)F)c2)cc1C#Cc1nn(C2CCC(O)CC2)c2ncnc(N)c12 (centres unmarked),EPHA7,"enzyme activity, inhibitor, radiometric",,0.143 µM
CCn1ncc2c1-c1cnc(N)c(c1)O[C@H](C)c1cc(F)ccc1-c1nn(C)nc1C2,EPHA7,"enzyme activity, inhibitor, radiometric",,0.379 µM
COc1ccc(C[C@H](NC(=O)[C@H](C)NC(=O)CN2CCOCC2)C(=O)N[C@@H](CC2CCC(C(F)(F)F)CC2)C(=O)[C@@]2(C)CO2)cc1 (some centres unmarked),PSMB8,"enzyme activity, inhibitor",lysate,0.191 µM
NC(=O)C1CCN(C(=O)c2ccc(NCc3cnc4nc(N)nc(N)c4n3)cc2)CC1,TYMS,"enzyme activity, inhibitor",,42 µM
O=C(N=Nc1c(O)[nH]c2ccccc12)c1cccs1,TYMS,"enzyme activity, inhibitor, radiometric",,260 µM
Oc1ccc2ccccc2n1,"Serum paraoxonase/arylesterase 1 (PON1, Homo sapiens, UniProt P27169)","enzyme activity, inhibitor",,4.4 µM
CCOc1ccc2c(-c3cc(C)nc(Nc4cc(OC)cc(C(F)(F)F)c4)n3)cnn2n1,DYRK1B,"enzyme activity, inhibitor",,> 10 µM
CC/C(=N\NC(=O)C(C)Nc1ccccc1)c1ccc(O)c(C)c1O (centres unmarked),"Ribosomal protein S6 kinase beta-1 (RPS6KB1, Homo sapiens, UniProt P23443)","enzyme activity, inhibitor",,0.0335 µM
Cc1ncc(C(=O)N[C@@H](CC(C)C)C(=O)N[C@@H](CC2CCCCC2)C(=O)N[C@H](/C=C/S(C)(=O)=O)Cc2ccc(CN)cc2)s1,PSMB8,"enzyme activity, inhibitor",lysate,> 10 µM
Oc1ccc(Cl)cc1Nc1nc(NCC2CCCO2)c2ccccc2n1 (centres unmarked),"Lysosomal acid glucosylceramidase (GBA1, Homo sapiens, UniProt P04062, R534H)","enzyme activity, inhibitor",,19 µM
Cc1cccn2c(Nc3ccc(Cl)cc3)c(-c3ccc(S(C)(=O)=O)cc3)nc12,"Prostaglandin G/H synthase 2 (PTGS2, Homo sapiens, UniProt P35354)","enzyme activity, inhibitor",,0.14 µM
Cc1ncc(C(=O)N[C@@H](CC(C)C)C(=O)N[C@@H](CC2CCC(C3CCCCC3)CC2)C(=O)N[C@H](/C=C/S(C)(=O)=O)Cc2ccc(CN)cc2)s1 (some centres unmarked),PSMB8,"enzyme activity, inhibitor",lysate,> 10 µM
N#Cc1ccc(COc2cccc(C3CCN(Cc4nc5ccc(C(=O)O)cc5n4C[C@@H]4CCO4)CC3)n2)c(F)c1,"Glucagon receptor (GCGR, Homo sapiens, UniProt P47871)","cAMP, antagonist",,> 20 µM
